Results on six molecules are retold here after article PMC4836388 (ACS chemical biology, 2015).

“Also recorded” adds a separate entry of the source.

Test [1] has as its system HIV-1BaL pseudovirus. The experiment in a line: single-round pseudoviral infection luciferase reporter assay. To be noted: for inhibition of pseudotyped HIV-1BaL infection by sulfhydryl reagent: reagent not removed. Format: cell-based. For orientation: In a reporter assay the amount or activity of a reporter protein is the signal.
The next test has as its system HIV-1BaL virions. Description: sulfhydryl reagent treat/wash viral infection assay. Format: cell-based. To be noted: HOS cells.
Test [2] deals with pseudotyped HIV-1BaL virus. The experiment in a line: virolysis assay. To be noted: HIV-1BaL pseudotyped virions.
For test [3], the system named is HIV-1BaL pseudovirus. The experiment in a line: 2G12 mechanism of action infection assay. It is filed as cell-based. The settings on record: ligand added after virus bound to cells at 4 °C. A digest of the protocol:
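HIV-1BaL.01 Env pseudovirus (pNL4-3.Luc+ R− E− backbone, made in HEK-293T, iodixanol-gradient purified) bound to prechilled HOS.T4.R5 cells (preseeded 24 h, 8000/well) 4 h at 4 °C. Cells washed twice cold, then exposed to serially diluted test antibody for 30 min steps at 4 °C and 23 °C, then 24 h at 37 °C. Medium wash; lysis at 48 h; luciferase (1 mM D-luciferin). Enfuvirtide control wells; triplicate; infection relative to virus without inhibitor.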

The subject of test [4] is pseudotyped HIV-1BaL virions. Description: protein inhibition of virolysis. The settings on record: with 10 μM 1, 14 μM 2 or 50 μM 8 (EC80).

Consider `O[C@@H](CS)[C@@H](O)CS` (racemic) [DTT, dithiothreitol], for which, in the test with HIV-1BaL pseudovirus [1], the “inhibition of pseudotyped HIV-1BaL infection by sulfhydryl reagent” value (“inhibition … by sulfhydryl reagent” for short) is on record as “inhibit”. The “virus infectivity after reagent treatment and removal” value with HIV-1BaL virions is reported as “did not cause significant dose-dependent reduction”.
With `CC[C@H](C)[C@H](NC(=O)[C@@H](N)CCCNC(=N)N)C(=O)N[C@@H](CC(N)=O)C(=O)N[C@@H](CC(N)=O)C(=O)N[C@H](C(=O)N1C[C@@H](n2cc([C]34[CH]5[CH]6[CH]7[CH]3[Fe]6754389%10[CH]4[CH]3[CH]8[CH]9[CH]4%10)nn2)C[C@H]1C(=O)N[C@@H](Cc1c[nH]c2ccccc12)C(=O)N[C@@H](CO)C(=O)N[C@@H](CCC(=O)O)C(=O)N[C@@H](C)C(=O)N[C@@H](CCSC)C(=O)N[C@@H](CCSC)C(=O)NCCC(=O)N[C@@H](CCC(N)=O)C(=O)NCCC(=O)N[C@@H](CSC1CC(=O)N(CCC(=O)NCCCOCCOCCOCCCNC(=O)CCN2C(=O)CC(SC[C@H](NC(=O)CCNC(=O)[C@H](CCC(N)=O)NC(=O)CCNC(=O)[C@H](CCSC)NC(=O)[C@H](CCSC)NC(=O)[C@H](C)NC(=O)[C@H](CCC(=O)O)NC(=O)[C@H](CO)NC(=O)[C@H](Cc3c[nH]c4ccccc34)NC(=O)[C@@H]3C[C@H](n4cc([C]56[CH]7[CH]8[CH]9[CH]5[Fe]89765%10%11%12[CH]6[CH]5[CH]%10[CH]%11[CH]6%12)nn4)CN3C(=O)[C@@H](NC(=O)[C@H](CC(N)=O)NC(=O)[C@H](CC(N)=O)NC(=O)[C@@H](NC(=O)[C@@H](N)CCCNC(=N)N)[C@@H](C)CC)[C@@H](C)CC)C(N)=O)C2=O)C1=O)C(N)=O)[C@@H](C)CC` (stereo partly drawn) [1a], the “inhibition of HIV-1 infection (in words)” value in the test on HIV-1BaL pseudovirus [1] (HIV-1BaL pseudotyped virions) is “powerful inhibitor of HIV-1 infection, comparable to 1”. In test [2], the “p24 release (in words)” value is reported as “did not induce p24 release”.
Turning to `NC(=O)CI` [IAAm, iodoacetamide], in the test with HIV-1BaL pseudovirus [1], the “inhibition … by sulfhydryl reagent” value is recorded as “inhibit”.
On to `O=C(O)CCP(CCC(=O)O)CCC(=O)O` [TCEP, tris(2-carboxyethyl)phosphine], for which the “inhibition … by sulfhydryl reagent” value with HIV-1BaL pseudovirus [1] is reported as “inhibit”. In addition, the “virus infectivity after reagent treatment and removal” value in the test with HIV-1BaL virions was “did not cause significant dose-dependent reduction”.
On to enfuvirtide [T20], for which the “infection with six-helix bundle formation delayed by low temperature” value with HIV-1BaL pseudovirus [3] is on record as “blocked infection”.

B1: cyanovirin-N: lectin that binds high-mannose glycans in the gp120 outer domain (protein, UniProt P81180 1-101, looked up)
Cyanovirin-N: LGKFSQTCYNSAIQGSVLTSTCERTNGGYNTSSIDLNSVIENVDGSLKWQPSNFIETCRNTQLAGSSELAAECKTRAQQFVSTKINLDDHIANIDGTLKYE
As for B1, in test [4], the “inhibition of PTT-induced p24 release by protein ligand” value is on record as “did not inhibit p24 release; also recorded: no inhibition of p24 release”.
